Laboratory results from ChEMBL document CHEMBL1126758, “Synthesis and structure-activity studies of a series of spirooxazolidine-2,4-diones: 4-oxa analogues of the muscarinic agonist 2-ethyl-8-methyl-2,8-diazaspiro[4.5]decane-1,3-dione” (J Med Chem, 1993).
Substitutions are numbered along the chain they refer to. pKi: −log10 of the molar value.

Legend:
[1] = target: T1, Muscarinic acetylcholine receptor M1 (Rattus norvegicus) (UniProt P08482); experiment: Compound was tested for percent inhibition against displacement of [3H]pirenzepine from rat cortex membrane expressing muscarinic M1 receptor at 10^-6 M
T1 sequence (whole entry): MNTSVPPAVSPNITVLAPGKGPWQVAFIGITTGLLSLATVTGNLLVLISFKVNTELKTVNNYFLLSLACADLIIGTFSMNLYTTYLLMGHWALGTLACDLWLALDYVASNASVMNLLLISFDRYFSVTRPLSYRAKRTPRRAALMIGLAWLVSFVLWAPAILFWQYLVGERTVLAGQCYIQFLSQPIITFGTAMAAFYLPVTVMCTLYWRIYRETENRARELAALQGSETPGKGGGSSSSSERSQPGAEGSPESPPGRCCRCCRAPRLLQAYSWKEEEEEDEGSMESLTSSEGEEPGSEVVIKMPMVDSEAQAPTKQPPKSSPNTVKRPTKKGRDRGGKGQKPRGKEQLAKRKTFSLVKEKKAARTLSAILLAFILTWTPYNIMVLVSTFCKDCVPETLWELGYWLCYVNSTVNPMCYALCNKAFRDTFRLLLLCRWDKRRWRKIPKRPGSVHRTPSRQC

[2] = target: T2, Muscarinic acetylcholine receptor M1 (Rattus norvegicus, UniProt P08482); experiment: Displacement of [3H]pirenzepine from rat cortex membrane expressing muscarinic M1 receptor
T2 sequence (P08482 whole entry): T1 sequence (whole entry)
Method in brief: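 M1 binding: male Wistar rat cerebral cortex membranes were resuspended in 8.3 mM Tris-HCl with 1.25 mM MnCl2, pH 7.4. Membranes (250 μg protein) were incubated with about 1.0 nM [3H]pirenzepine for 60 min at 25 °C. Atropine 10 μM defined nonspecific binding. Bound radioactivity was collected by filtration and counted by scintillation. IC50 came from logit-log analysis, converted by Cheng-Prusoff to Ki; single experiment in triplicate.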

[3] = Minimum dose required for subcutaneous administration to improve scopolamine-induced impairment of passive avoidance task in mouse(anti-amnesic effect)
Mus musculus [4] = experiment: Dose sc producing more than 30 mg of saliva as a total amount was determined in vivo in mice; format: functional
Method in brief: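 Male ICR mice given test compound subcutaneously. Saliva collected at 15 and 45 min after dosing. ED30mg is the dose giving more than 30 mg total saliva. Start at 30 mg/kg, then lower each dose to one-third of the previous until the criterion fails. 3-6 mice per dose group.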

[5] = target: T3, Muscarinic acetylcholine receptor M2 (Mus musculus) (UniProt Q9ERZ4); experiment: In vivo muscarinic effect of […] hypothermia against central M2 receptor in mice at dose under 30 mg/kg sc (2 degree Celsius); format: functional, organism-based; parameters: dose 30 mg/kg
T3 sequence (whole entry): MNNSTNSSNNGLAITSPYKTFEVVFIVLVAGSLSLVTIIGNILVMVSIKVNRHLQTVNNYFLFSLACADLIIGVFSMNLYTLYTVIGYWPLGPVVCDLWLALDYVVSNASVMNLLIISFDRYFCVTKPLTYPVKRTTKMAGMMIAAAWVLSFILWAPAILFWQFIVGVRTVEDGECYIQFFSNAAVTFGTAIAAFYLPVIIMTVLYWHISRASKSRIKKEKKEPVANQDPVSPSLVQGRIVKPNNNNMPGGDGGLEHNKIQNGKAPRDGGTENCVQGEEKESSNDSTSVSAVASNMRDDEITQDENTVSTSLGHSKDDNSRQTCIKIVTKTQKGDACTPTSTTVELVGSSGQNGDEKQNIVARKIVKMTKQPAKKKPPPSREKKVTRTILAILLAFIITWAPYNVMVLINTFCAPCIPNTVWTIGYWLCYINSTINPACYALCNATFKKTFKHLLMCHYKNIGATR
Method in brief: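 Male ICR mice given test compound subcutaneously. Rectal temperature taken by thermoprobe before dosing and 30 min after. ED for a 2 °C fall was found by starting at 30 mg/kg and lowering each dose to one-third of the previous until no drop over 2 °C was seen. 3-6 mice per dose group.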

[6] = target: T4, Muscarinic acetylcholine receptor M2 (Rattus norvegicus, UniProt P10980); experiment: Compound tested in vitro for displacement of [3H]quinuclidinyl benzilate from rat cerebellum membrane expressing muscarinic M2 receptor; format: tissue-based
T4 sequence (P10980 whole entry): T3 sequence (whole entry) with G270V, K316R, R321K, T331A, A336V
Method in brief: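 Male Wistar rat cerebellum homogenised in 0.32 M sucrose, spun at 900g then 11500g (4 °C), pellet washed in 5 mM Tris-HCl pH 7.4, stored -80 °C. Incubation in 50 mM Na+/K+ phosphate pH 7.4 with 0.06 nM [3H]QNB and 150 μg protein, 60 min at 25 °C. Nonspecific binding with 10 μM atropine. Filtration, scintillation counting. Triplicate, single experiment. Logit-log IC50 converted to Ki by Cheng-Prusoff.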

Mus musculus [7] = experiment: Dose producing more than 30 mg of saliva as a total amount was determined in vivo in mice; format: functional
Method in brief: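 Male ICR mice were dosed sc, and saliva was collected at 15 and 45 min after dosing. ED30mg is the dose giving more than 30 mg total saliva. Dosing started at 30 mg/kg and fell stepwise by thirds. Each dose group had 3-6 mice.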

Mus musculus [8] = experiment: Dose required to reduce the rectal temperature (hypothermia) by 2 degree Celsius was determined in vivo in mice; format: functional
Method in brief: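 Rectal temperature of male ICR mice was taken with a thermoprobe before and 30 min after sc dosing. Dosing started at 30 mg/kg and fell by thirds until a drop over 2 °C no longer occurred, giving ED Δ2°C. Each dose group had 3-6 mice.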

Rattus norvegicus [9] = experiment: Increase in blood pressure of pithed rats after intravenous administration at 0.1 mg/kg; format: functional
Method in brief: (§1)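 Male Wistar rats (ca. 200–300 g) were ether-anesthetized, tracheally catheterized, pithed with a steel rod and ventilated with room air. Drugs were given iv via the left femoral vein. Arterial pressure was recorded from the left common carotid artery, with body temperature held at 37 °C.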

[10] = tested on: Muscarinic acetylcholine receptors M1 & M2 (Rattus norvegicus); experiment: The ratio of Ki for M2 receptor to the Ki for M1 receptor was determined
[11] = target: T4, Muscarinic acetylcholine receptor M2; experiment: Tested against muscarinic M2 receptor by displacement of [3H]quinuclidinyl benzilate from rat cerebellum membrane; format: tissue-based
Method in brief: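 M2 binding: male Wistar rat cerebellum membranes (150 μg protein) were incubated with 0.06 nM [3H]QNB in 50 mM Na+/K+ phosphate, pH 7.4, for 60 min at 25 °C. Atropine 10 μM defined nonspecific binding. Bound radioactivity was collected by filtration and counted by scintillation. Ki came from logit-log IC50 with Cheng-Prusoff correction; single experiment in triplicate, with 95% confidence intervals.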

Rattus norvegicus [12] = experiment: Increase in blood pressure of pithed rats after intravenous administration at 3 mg/kg; format: functional
Method in brief: as §1

| Structure (SMILES) | inhibition [1] [%] | pKi [2] | MED [3] [mg/kg] | also measured |
| --- | --- | --- | --- | --- |
| COC(=O)CN1C(=O)OC2(CCN(C)CC2)C1=O | 40 | < 5.00 |  |  |
| CN1CCC2(CC1)OC(=O)N(c1cccc(Cl)c1)C2=O |  | 4.92 | 0.3 |  |
| C=CCN1C(=O)OC2(CCN(C)CC2)C1=O |  | 5.29 | > 30 |  |
| CCN1C(=O)OC2(CCN(Cc3ccccc3)CC2)C1=O | 2 | < 5.00 |  |  |
| CN1CCC2(CC1)OC(=O)N(CC(N)=O)C2=O | 36 | < 5.00 | > 30 |  |
| CN1CCC2(CC1)OC(=O)N(C(C)(C)C)C2=O |  | 5.82 |  |  |
| CCN1C(=O)C2(CCN(C)CC2)OC1=S |  | 6.05 |  | ED30 (Mus musculus [4]): 30 mg/kg; ED delta [5]: 30 mg/kg; pKi [6]: 5.37 |
| COC(=O)CCCN1C(=O)OC2(CCN(C)CC2)C1=O |  | 5.19 | > 30 |  |
| CN1CCC2(CC1)OC(=O)N(C)C2=O |  | 4.80 | > 30 |  |
| CCN1C(=O)OC2(CCN(CC#CCOC(=O)Nc3cccc(Cl)c3)CC2)C1=O | 0 | < 5.00 | > 30 |  |
| CCN1C(=O)OC2(CCN(C)C2)C1=O (configuration not stated) |  | < 5.00 | > 30 |  |
| CN1CCC2(CC1)OC(=S)N(c1ccccc1)C2=O |  | 5.40 |  |  |
| CN1CCC2(CC1)OC(=O)N(CCN1CCOCC1)C2=O | 10 | < 5.00 | > 30 |  |
| CN1CCC2(CC1)OC(=O)NC2=O | 0 | < 5.00 | > 30 |  |
| CCN1C(=O)OC2(CCNCC2)C1=O.Cl |  | 5.11 | 0.3 | ED30 (Mus musculus [7]): > 30 mg/kg; ED delta (Mus musculus [8]): >30 mg/kg |
| CN1CCC2(CC1)OC(=S)N(C(C)(C)C)C2=O.Cl |  | 6.68 |  | ED30 (Mus musculus [4]): > 30 mg/kg; ED delta [5]: 30 mg/kg; pKi [6]: 5.68 |
| Br.CCN1C(=O)CC2(CCN(C)CC2)C1=O |  | 6.34 | 0.1 | BP (Rattus norvegicus [9]): 12 mmHg; ED delta (Mus musculus [8]): 1 mg/kg; ED30 (Mus musculus [4]): 0.5 mg/kg; pKi [6]: 6.01; M2/M1 Index [10]: 2.1 |
| CCN1C(=O)OC2(CCN(CCCC(=O)OC)CC2)C1=O | 0 | < 5.00 | 30 |  |
| CCN1C(=O)OC2(CCCN(C)C2)C1=O (configuration not stated) |  | < 5.00 | > 30 |  |
| CN1CCC2(CC1)OC(=S)NC2=O | 0 | < 5.00 | 30 |  |
| CCN1C(=O)OC2(CCN(C)CC2)C1=O.Cl |  | 5.30 | 0.3 | ED30 (Mus musculus [7]): 30 mg/kg; ED delta (Mus musculus [8]): >30 mg/kg; pKi [11]: 5.11; BP (Rattus norvegicus [12]): 24 mmHg; M2/M1 Index [10]: 1.5 |
